# Data from ChEMBL document CHEMBL5058577, “EUbOPEN Chemogenomics Library 2 (Multiplex)” (2022).
# Test system: Fibroblast
# Assay: Multiplex assay against human fibroblast
# Assay type: toxicity, cell-based
# In short: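 Live cells were stained at seeding with Hoechst33342, BioTracker Green Microtubule Cytoskeleton Dye, MitoTracker Red and Annexin V Alexa Fluor 680. Following compound addition, they were imaged on a CQ1 microscope at 37°C and 5% CO2 and gated by CellPathfinder machine learning into Hoechst high-intensity objects or normal cells, with normal cells split into healthy, pyknosed or fragmented nuclei and pyknosed cells into mitotic or apoptotic. Tubulin, mitochondrial-mass and membrane-permeability phenotypes are per cents of healthy-nucleus cells.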
# [1] = 12 h, 1 µM, compound concentration 1 uM, replicate 1
# [2] = 12 h, 1 µM, compound concentration 1 uM, replicate 2
# [3] = 12 h, 10 µM, compound concentration 10 uM, replicate 1
# [4] = 12 h, 10 µM, compound concentration 10 uM, replicate 2
# [5] = 24 h, 1 µM, compound concentration 1 uM, replicate 1
# [6] = 24 h, 1 µM, compound concentration 1 uM, replicate 2
# [7] = 24 h, 10 µM, compound concentration 10 uM, replicate 1
# [8] = 24 h, 10 µM, compound concentration 10 uM, replicate 2
# [9] = 48 h, 1 µM, compound concentration 1 uM, replicate 1
# [10] = 48 h, 1 µM, compound concentration 1 uM, replicate 2
# [11] = 48 h, 10 µM, compound concentration 10 uM, replicate 1
# [12] = 48 h, 10 µM, compound concentration 10 uM, replicate 2
smiles,measurement,setting,value
C[C@H](N)COC(=O)[C@@H](CCCCN)NC(=O)Cc1c(-c2ccc3ccccc3c2)[nH]c2c1ccc1ccccc12,Population Apoptotic (%),[1],32%
same,Population Fragmented Nuclei (%),[1],18%
same,Population Healthy Nuclei (%),[1],65%
same,Population Hoechst High Intensity Objects (%),[1],1%
same,Population Membrane Permeable-Phenotype (%),[1],0%
same,Population Mitochondria Different-Phenotype (%),[1],7%
same,Population Mitotic Cells (%),[1],67%
same,Population Normal (%),[1],98%
same,Population Pyknosed Nuclei (%),[1],15%
same,Population Tubulin-Different-Phenotype (%),[1],32%
same,Total Cell Count,[1],179
same,Population Apoptotic (%),[2],50%
same,Population Fragmented Nuclei (%),[2],25%
same,Population Healthy Nuclei (%),[2],51%
same,Population Hoechst High Intensity Objects (%),[2],4%
same,Population Membrane Permeable-Phenotype (%),[2],5%
same,Population Mitochondria Different-Phenotype (%),[2],4%
same,Population Mitotic Cells (%),[2],50%
same,Population Normal (%),[2],95%
same,Population Pyknosed Nuclei (%),[2],23%
same,Population Tubulin-Different-Phenotype (%),[2],36%
same,Total Cell Count,[2],170
same,Population Apoptotic (%),[3],43%
same,Population Fragmented Nuclei (%),[3],13%
same,Population Healthy Nuclei (%),[3],69%
same,Population Hoechst High Intensity Objects (%),[3],2%
same,Population Membrane Permeable-Phenotype (%),[3],1%
same,Population Mitochondria Different-Phenotype (%),[3],8%
same,Population Mitotic Cells (%),[3],56%
same,Population Normal (%),[3],97%
same,Population Pyknosed Nuclei (%),[3],16%
same,Population Tubulin-Different-Phenotype (%),[3],33%
same,Total Cell Count,[3],183
same,Population Apoptotic (%),[4],62%
same,Population Fragmented Nuclei (%),[4],32%
same,Population Healthy Nuclei (%),[4],50%
same,Population Hoechst High Intensity Objects (%),[4],7%
same,Population Membrane Permeable-Phenotype (%),[4],5%
same,Population Mitochondria Different-Phenotype (%),[4],6%
same,Population Mitotic Cells (%),[4],37%
same,Population Normal (%),[4],92%
same,Population Pyknosed Nuclei (%),[4],17%
same,Population Tubulin-Different-Phenotype (%),[4],47%
same,Total Cell Count,[4],167
same,Population Apoptotic (%),[5],53%
same,Population Fragmented Nuclei (%),[5],16%
same,Population Healthy Nuclei (%),[5],66%
same,Population Hoechst High Intensity Objects (%),[5],3%
same,Population Membrane Permeable-Phenotype (%),[5],0%
same,Population Mitochondria Different-Phenotype (%),[5],5%
same,Population Mitotic Cells (%),[5],46%
same,Population Normal (%),[5],96%
same,Population Pyknosed Nuclei (%),[5],17%
same,Population Tubulin-Different-Phenotype (%),[5],30%
same,Total Cell Count,[5],179
same,Population Apoptotic (%),[6],29%
same,Population Fragmented Nuclei (%),[6],25%
same,Population Healthy Nuclei (%),[6],54%
same,Population Hoechst High Intensity Objects (%),[6],7%
same,Population Membrane Permeable-Phenotype (%),[6],3%
same,Population Mitochondria Different-Phenotype (%),[6],7%
same,Population Mitotic Cells (%),[6],70%
same,Population Normal (%),[6],92%
same,Population Pyknosed Nuclei (%),[6],20%
same,Population Tubulin-Different-Phenotype (%),[6],39%
same,Total Cell Count,[6],162
same,Population Apoptotic (%),[7],63%
same,Population Fragmented Nuclei (%),[7],13%
same,Population Healthy Nuclei (%),[7],74%
same,Population Hoechst High Intensity Objects (%),[7],7%
same,Population Membrane Permeable-Phenotype (%),[7],0%
same,Population Mitochondria Different-Phenotype (%),[7],5%
same,Population Mitotic Cells (%),[7],36%
same,Population Normal (%),[7],92%
same,Population Pyknosed Nuclei (%),[7],11%
same,Population Tubulin-Different-Phenotype (%),[7],31%
same,Total Cell Count,[7],171
same,Population Apoptotic (%),[8],50%
same,Population Fragmented Nuclei (%),[8],36%
same,Population Healthy Nuclei (%),[8],50%
same,Population Hoechst High Intensity Objects (%),[8],6%
same,Population Membrane Permeable-Phenotype (%),[8],5%
same,Population Mitotic Cells (%),[8],50%
same,Population Normal (%),[8],93%
same,Population Pyknosed Nuclei (%),[8],13%
same,Population Tubulin-Different-Phenotype (%),[8],54%
same,Total Cell Count,[8],159
same,Population Apoptotic (%),[9],72%
same,Population Fragmented Nuclei (%),[9],21%
same,Population Healthy Nuclei (%),[9],65%
same,Population Hoechst High Intensity Objects (%),[9],5%
same,Population Membrane Permeable-Phenotype (%),[9],0%
same,Population Mitochondria Different-Phenotype (%),[9],7%
same,Population Mitotic Cells (%),[9],27%
same,Population Normal (%),[9],94%
same,Population Pyknosed Nuclei (%),[9],12%
same,Population Tubulin-Different-Phenotype (%),[9],26%
same,Total Cell Count,[9],186
same,Population Apoptotic (%),[10],51%
same,Population Fragmented Nuclei (%),[10],30%
same,Population Healthy Nuclei (%),[10],50%
same,Population Hoechst High Intensity Objects (%),[10],2%
same,Population Membrane Permeable-Phenotype (%),[10],3%
same,Population Mitochondria Different-Phenotype (%),[10],6%
same,Population Mitotic Cells (%),[10],48%
same,Population Normal (%),[10],97%
same,Population Pyknosed Nuclei (%),[10],18%
same,Population Tubulin-Different-Phenotype (%),[10],39%
same,Total Cell Count,[10],169
same,Population Apoptotic (%),[11],46%
same,Population Fragmented Nuclei (%),[11],16%
same,Population Healthy Nuclei (%),[11],68%
same,Population Hoechst High Intensity Objects (%),[11],9%
same,Population Membrane Permeable-Phenotype (%),[11],0%
same,Population Mitochondria Different-Phenotype (%),[11],4%
same,Population Mitotic Cells (%),[11],53%
same,Population Normal (%),[11],90%
same,Population Pyknosed Nuclei (%),[11],15%
same,Population Tubulin-Different-Phenotype (%),[11],35%
same,Total Cell Count,[11],185
same,Population Apoptotic (%),[12],55%
same,Population Fragmented Nuclei (%),[12],36%
same,Population Healthy Nuclei (%),[12],52%
same,Population Hoechst High Intensity Objects (%),[12],5%
same,Population Membrane Permeable-Phenotype (%),[12],7%
same,Population Mitochondria Different-Phenotype (%),[12],8%
same,Population Mitotic Cells (%),[12],44%
same,Population Normal (%),[12],94%
same,Population Pyknosed Nuclei (%),[12],11%
same,Population Tubulin-Different-Phenotype (%),[12],54%
same,Total Cell Count,[12],166
